Assay results from ChEMBL document CHEMBL1155548, “Synthesis and evaluation of new endomorphin-2 analogues containing (Z)-alpha,beta-didehydrophenylalanine (Delta(Z)Phe) residues” (J Med Chem, 2010).

Target: Delta-type opioid receptor (Homo sapiens, UniProt P41143)
Experiment: Displacement of [3H]DPDPE from human delta opioid receptor expressed in HEK293 cells up to 100 uM; call rule not given here
Format: cell-based
Method in brief: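 Crude membranes from transfected cells: HN9.10 cells expressing rat μ-opioid receptor, competed against μ-selective agonist [³H]DAMGO; HEK293 cells expressing human δ-opioid receptor, competed against δ-selective agonist [³H]DPDPE. Competitive displacement with three independent experiments, fitted by non-linear regression; Ki derived from IC50 via Cheng–Prusoff equation.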

Chain of Delta-type opioid receptor (P41143 whole entry): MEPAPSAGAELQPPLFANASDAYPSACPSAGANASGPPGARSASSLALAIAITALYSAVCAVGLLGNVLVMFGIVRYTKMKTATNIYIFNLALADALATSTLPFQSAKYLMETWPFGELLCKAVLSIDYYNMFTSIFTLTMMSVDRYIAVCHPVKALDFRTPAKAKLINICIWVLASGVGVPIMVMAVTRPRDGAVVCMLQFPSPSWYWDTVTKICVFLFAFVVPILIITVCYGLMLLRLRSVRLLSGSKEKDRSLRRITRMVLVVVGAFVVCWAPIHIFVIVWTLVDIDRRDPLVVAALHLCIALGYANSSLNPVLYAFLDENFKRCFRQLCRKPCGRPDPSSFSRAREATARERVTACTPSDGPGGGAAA

Question: How did the Ki turn out when `NC(=O)[C@H](Cc1ccccc1)NC(=O)/C(=C/c1ccccc1)NC(=O)[C@@H]1CCCN1C(=O)[C@@H](N)Cc1ccc(O)cc1` was run?
Answer: Not Active
